Consider 48 sequences from the EternaBench riboswitch data.

In general, apparent Kd refers to a dissociation constant that holds for the conditions of the assay.

For this series, the system named is MS2 coat protein. The series is described as follows: apparent Kd, MS2 coat protein; higher = weaker binding; RNA-MaP array; FMN 200 µM where present. In a few lines:
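Stalled E. coli RNA polymerase transcribed the designs on Illumina sequencing-chip clusters. SNAP-549-labelled MS2 coat protein was titrated from 0.7 or 1.5 nM, doubling to 3 µM, without and then with constant ligand, in 100 mM Tris-HCl pH 7.5, 80 mM KCl, 4 mM MgCl2, BSA, DTT, yeast tRNA and Tween-20. Per-cluster binding curves were fitted to green signal normalised to red-channel RNA signal and control-cluster median Fmax. The apparent Kd is the median of the filtered fits.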

The mark [1] stands for this setting: designed as: OFF switch for flavin mononucleotide, no ligand.
The mark [2] stands for this setting: ligand present: flavin mononucleotide, designed as: OFF switch for flavin mononucleotide.
[3] abbreviates: designed as: ON switch for flavin mononucleotide, no ligand.
[4] abbreviates: ligand present: flavin mononucleotide, designed as: ON switch for flavin mononucleotide.

On to “ACUAAUUAGUGAGGAUAUACAUAAUUUAUAACUGUAGAAGGCACAAACCUCAAUACAUGAGGAUCACCCAUGUGGUAUAUAAAU”, for which the “apparent Kd” value runs as follows: under setting [1], 244 nM; under setting [2], 434 nM.

“GUGUAGUCAGGAUAUACAUAGGAAGAGAAGAGAAGAGAAGCACAUGAGGAUCACCCAUGUAGAAGGGACAGUGU”: the “apparent Kd” value by setting is: under setting [1], 70.9 nM; under setting [2], 82.9 nM.

As to “CAGGUAGACUGAGGAUAUACAAUAAAGACCUAGUCUAUCUAGGUCUCCACAUGAGGAUCACCCAUGUAGAAGGCAGUCUGCCUG”, the “apparent Kd” value under setting [1] came out at 18.1 nM and the “apparent Kd” value under setting [2] was found to be 44.2 nM.

For “GUGUCGUCAGGAUAUCCUACAUAACUAUCGUUGUUACCAUUGGAGAAGGGACAUGAGGAUCACCCAUGUUUUCC”, the “apparent Kd” value by setting is: under setting [1], 19.3 nM; under setting [2], 19.7 nM.

As to “CCUUUGAAGAUCCUAAAUUUCGACAUGAGGAUCACCCAUGUGCAGGAUAUCGUGCCAGUGAUGUACGAGAAGGGCCGUCUCUGC”, the “apparent Kd” value amounted to 160 nM under setting [1] and 155 nM under setting [2].

Turning to “UAUGAGCGAGGAUAUGCUUGGGACGUCGUUCUUGCGGCGAGACAUGAGGAUCACCCAUGUAGAAGGCGCGAGCG”, the “apparent Kd” value by setting is: under setting [1], 18.4 nM; under setting [2], 18.5 nM.

For the sequence “UGACCCUGGAAGAGUGUUUAGACAUGAGGAUCACCCAUGUCUGAGGAUAUGCGGCAUCAAUAACAGCAGAAGGCAGACUUGGGU”, the “apparent Kd” value came to 239 nM under setting [1] and 32.7 nM under setting [2].

Regarding “ACCUCACAUGAGGAUCACCCAUGUCAGGAUAUUCAAACAGGCGGAACUCCGCCUUCUCGAAGAAGGGACAUUAA”, the “apparent Kd” value is, setting by setting: under setting [1], 16.2 nM; under setting [2], 72.4 nM.

Take “GCGAUUUUGUAAGGAUAUACACGAGUUUCAAGUGUAGAAGGUACUUACAUGAGGAUCACCCAUGUAUACUUGGAUAAUAGUCGU”: the “apparent Kd” value runs as follows: under setting [3], 29.2 nM; under setting [4], 23.5 nM.

“CUAUAUAUAUGAGGAUAUCUAUAUCCAACAUGAGGAUCACCCAUGUUGAGGAUCACCCAUGUAAAGGAGAAGGCAUAUAUAUAG”: the “apparent Kd” value by setting is: under setting [3], 43.2 nM; under setting [4], 14.9 nM.

Regarding “UUACUUCAUGAGAAGGACAUGAGGAUCACCCAUGUAGGAUAUCGUGGGAGACUGGUAUUGAAUCUUCGGAUUCAAUACCAGUCU”, the “apparent Kd” value amounted to 56.9 nM under setting [3] and 9.15 nM under setting [4].

As for “CCUUUGAAGAUCCUGGUUUUCGACAUGAGGAUCACCCAUGUGCAGGAUAUCGUGCCGGUGCUGUGCGAGAAGGGCAGUCUCAGC”, the “apparent Kd” value runs as follows: under setting [1], 15.1 nM; under setting [2], 17.9 nM.

With “AAGGUACGAGGAUAUGCAUAGAUACAGACACAUGUUCAAGUACAUGAGGAUCACCCAUGUAGAAGGCGUAUAUA”, the “apparent Kd” value by setting is: under setting [1], 43.5 nM; under setting [2], 61.8 nM.

Turning to “UUUUUGUGAGGAUAUCAGUAGUAAAUAAAUAAAAUAACUACUGAGAAGGCACAUGAGGAUCACCCAUGUUCUUU”, the “apparent Kd” value is, setting by setting: under setting [1], 18.9 nM; under setting [2], 49.6 nM.

Consider “AGCUGGUGACAGCAUCGAGCAAAACAUGAGGAUCACCCAUGUAGAAGGCUGUACGGUUACCGUACAGAGGAUAUACAUAGCUCG”, for which the “apparent Kd” value was 7.15 nM under setting [1] and 10 nM under setting [2].

For the sequence “UUGAUUAUACAAGGAUAUCUAUUGUAAUUUCGUCUUACAUGAGGAUCACCCAUGUUAAUAUUUUUAGAGAAGGUGUAUUUUCAG”, the “apparent Kd” value was determined as 39.9 nM under setting [3] and 25.9 nM under setting [4].

As to “UGUGCUAUGUAGAAGGCAGAUCUGAUUCAGAUCUGAGGAUAUACAUGAGGAUCACCCAUGUUAUGCACCAGCACGAGAGUGCAA”, the “apparent Kd” value is, setting by setting: under setting [1], 8.13 nM; under setting [2], 16 nM.

On to “GGAUGACAAAGUCAUCCCUGACGAACAUGAGGAUCACCCAUGUAGGAUAUGCUACUCAAAGAGUAGCAGAAGGACAUGUGUCUU”, for which the “apparent Kd” value under setting [1] worked out at 31.2 nM and the “apparent Kd” value under setting [2] is 150 nM.

Turning to “AAACCACAUGAGGAUCACCCAUGUGAUAAAAGCAUAGGAUAUCUGGAUGUGAGAGGCGGCAGAGAAGGAUGCACGC”, the “apparent Kd” value by setting is: under setting [3], 61.5 nM; under setting [4], 53.9 nM.

As for “GUUUGGGCAGGAUAUACAUGAGGAUCACCCAUGUGUUUUUUGUGUGUUUUGUUAUCGUGUAGAAGGGUUCGGGC”, the “apparent Kd” value came to 68.5 nM under setting [1] and 147 nM under setting [2].

In the case of “GUAGCACAAGUUAACAUGAGGAUCACCCAUGUCAGAAGACAUGAGGAUAUGGAUGUGAAGAUAAUCCAGAAGGCAUAAUGCUAA”, the “apparent Kd” value is, setting by setting: under setting [3], 774 nM; under setting [4], 131 nM.

As to “AAGAAGUCAGGAUAUGCUGCUCGUCACUUGCGUGAUGAGUAGCAGAAGGGACAUGAGGAUCACCCAUGUGGAAG”, the “apparent Kd” value reads like this: under setting [1], 111 nM; under setting [2], 240 nM.

In the case of “GGAUGACAAAGUCAUCCUAUUCGAACAUGAGGAUCACCCAUGUAGGAUAUGCAACUCAAAGAGUUGCAGAAGGACAUGUGCUUU”, the “apparent Kd” value under setting [1] was 34.7 nM and the “apparent Kd” value under setting [2] was determined as 166 nM.

In the case of “GAGGACUGUGCAGGAUAUACAUGAGGAUCACCCAUGUAGGUCGGUUCGAAAGUAGAAGGGCACGAUUGUCGAUAGCACGCGUGA”, the “apparent Kd” value was determined as 97.5 nM under setting [1] and 39.2 nM under setting [2].

Regarding “UCGCUGCGAGGAUAUACGUUCGCGCGCUUUCGUUUGCGCGUACAUGAGGAUCACCCAUGUAGAAGGCGCGCUGC”, the “apparent Kd” value by setting is: under setting [1], 16.4 nM; under setting [2], 15.5 nM.

In the case of “AGCGGAUUGUAGAAGGGUGACAUGAGGAUCACCCAUGUUCAAAUGCGAUUUACGGUAAUUGAUCCACAGGAUAUACUGUCCGAG”, the “apparent Kd” value is 942 nM under setting [3] and 266 nM under setting [4].

On to “GGUGUGAGGCAGGAUAUGCUAUAUGUAAGUAAUGCAGAAGGGUCUACAUGAGGAUCACCCAUGUGUGCGGUAGA”, for which the “apparent Kd” value reads like this: under setting [1], 105 nM; under setting [2], 311 nM.

Regarding “AUCAGCUCGUCAGGAUAUACGUCACUGCGUCAGCUGUGUGGUAAGAUCACAUGAGGAUCACCCAUGUAGAAGGGACGAGCUGAU”, the “apparent Kd” value by setting is: under setting [1], 15.3 nM; under setting [2], 295 nM.

With “GUGCACAUUCGAGGAUAUCGGAGAGGGAUCCUUCGAGAAGGCGAUUCAUGCUGUGUUAUUCUGGACAUGAGGAUCACCCAUGUG”, the “apparent Kd” value under setting [3] came out at 265 nM and the “apparent Kd” value under setting [4] is 125 nM.

Regarding “CUCGCAGUAAUAGGAUAUCCACAUCCGUGGCCUGUGUGUGACUUAACAUGAGGAUCACCCAUGUUGGAGAAGGAUUACUCAAUA”, the “apparent Kd” value by setting is: under setting [1], 728 nM; under setting [2], 178 nM.

With “AAGAAACAUGAGGAUCACCCAUGUCAGGAUAUGCAGGACUGACGAAAGUCAGUCCAAAGCAGAAGGGACUAGAA”, the “apparent Kd” value under setting [1] was found to be 60.7 nM and the “apparent Kd” value under setting [2] stood at 81.8 nM.

Regarding “UCGCUGCGAGGAUAUACAUGAGGAUCACCCAUGUACGGGUCCGGGUUUGAGUUGAUGAGUAGAAGGCGCAGUGA”, the “apparent Kd” value under setting [1] was found to be 94.7 nM and the “apparent Kd” value under setting [2] came to 86.1 nM.

Take “UCUUAUUGCAAGGAUAUGCAAAUUAUUUUUUAAGCAGAAGGUGCAACAUGAGGAUCACCCAUGUUUCCGGGCAA”: the “apparent Kd” value is 15.3 nM under setting [1] and 42.9 nM under setting [2].

For the sequence “UGUCGGAGCAGAGGAUAUUACAUGAGGAUCACCCAUGUAUGAACCAAUAGCUGGAAACAGCAAUGUAAGAAGGCUGCUCCGAUA”, the “apparent Kd” value by setting is: under setting [1], 11.8 nM; under setting [2], 166 nM.

For the sequence “UUACCUCAUGAGAAGGACAUGAGGAUCACCCAUGUAGGAUAUCGUGGGAGACUGGUAUUGAAUCUUCGGAUUCAAUACCUGUCU”, the “apparent Kd” value by setting is: under setting [3], 454 nM; under setting [4], 27.9 nM.

In the case of “GGCCUGUUAGGAUAUUAGUAGUAGUCAGAAUAGACUAUUACUGAGAAGGGACAUGAGGAUCACCCAUGUUGGCC”, the “apparent Kd” value is, setting by setting: under setting [1], 17.5 nM; under setting [2], 19.9 nM.

For “GUGGUCAGACAUGAGGAUCACCCAUGUGGAAUAAAUAACAGACAGGAUAUGUAAUAUAGGAUAUAACAGAAGGGUCGAUUGGUG”, the “apparent Kd” value amounted to 89 nM under setting [3] and 77.9 nM under setting [4].

Turning to “ACUAUACGAGGAUAUGCUGUCAGUACUCCGAGGUUAGUUUGACAUGAGGAUCACCCAUGUAGAAGGCGUUUACU”, the “apparent Kd” value runs as follows: under setting [1], 24.8 nM; under setting [2], 22.2 nM.

With “CAGGUAGACUGAGGAUAUACAAAGACCUAGUUUAUCUAGGUCAAAAUCACAUGAGGAUCACCCAUGUAGAAGGCAGUCUGCCUG”, the “apparent Kd” value under setting [1] worked out at 15.7 nM and the “apparent Kd” value under setting [2] is 26 nM.

Turning to “UUGCGCUGUCGAGAGGAUAUGCGGUGUUGGACAUGAGGAUCACCCAUGUUAGCGAUUGCUUUACGGUAGAAGGCUCUUCAGCUGC”, the “apparent Kd” value under setting [3] is 78.8 nM and the “apparent Kd” value under setting [4] is 52.9 nM.

In the case of “AAUGUUUGAUUCCACUUAUACAUGAGGAUCACCCAUGUUAUCGAGGAUAUGCAUUAAAGUGUUUAGCAGAAGGCGAUGUAAUUG”, the “apparent Kd” value reads like this: under setting [1], 7.42 nM; under setting [2], 23.6 nM.

“CCGGCGUCAGGAUAUCCAAUAUAUGACAUGAGGAUCACCCAUGUUUCCACUCGUACCUCCGGAGAAGGGACGAAUA”: the “apparent Kd” value runs as follows: under setting [1], 28.1 nM; under setting [2], 24.5 nM.

With “UGAUUGCCUGUAAGGAUAUCUACGGCCGUUCGCUGGGAGAAGGUACAUGAGGAUCACCCAUGUACAGUCAUGGG”, the “apparent Kd” value is, setting by setting: under setting [1], 42.9 nM; under setting [2], 93.5 nM.

For the sequence “UUUGGUUUGCGAGGAUAUGCUUUUAGUAAGUUAGCAGAAGGCGCGUUACAUAGAACCUCUUGUUACAUGAGGAUCACCCAUGUU”, the “apparent Kd” value under setting [1] came to 88.2 nM and the “apparent Kd” value under setting [2] was 95 nM.

On to “GUGCUACAGCUGCGCACGAGACAUGAGGAUCACCCAUGUGACAGAAGGGACUUGUUAAAGGUAGGUCAGGAUAUGUCUUAAAAG”, for which the “apparent Kd” value came out at 148 nM under setting [3] and 44.2 nM under setting [4].

Regarding “GUUUAGUGAGGAUAUGCGGCAUCGAUCGAGCGCGGUCGGCUACAGAAGGCACAUGAGGAUCACCCAUGUUUCUC”, the “apparent Kd” value reads like this: under setting [1], 41 nM; under setting [2], 278 nM.

“AAAUAGCAUGAGGAUAUUGGACUGGAUUCAGUACGAGAAGGCAUGACAUGAGGAUCACCCAUGUUUUGUUGGGA”: the “apparent Kd” value by setting is: under setting [1], 51.7 nM; under setting [2], 202 nM.

Take “UACCUGAGGCAAAGCUUUAGGUAUACAUGAGGAUCACCCAUGUAGGAUAUGGUAGGCUUUGCUUACCAGAAGGACAUGUUAAUA”: the “apparent Kd” value reads like this: under setting [1], 17.3 nM; under setting [2], 56.3 nM.
